Measured values taken from ChEMBL document CHEMBL5036324 (J Med Chem, 2021).
≈ marks a conversion by molar mass, not a printed value. Calls of active or inactive are those of the source. The calls are words filed in the database; no cut-off is given here.

What was measured:
[1] = molecular target: hERG (KCNH2) (Homo sapiens, UniProt Q12809); test: Inhibition of hERG expressed in HEK293 cells at 10 uM relative to control; type: cell-based; settings: HEK293 cells expressing hERG
[2] = molecular target: T1, TLR7 and TLR8 (Homo sapiens) (UniProt Q9NYK1+Q9NR97); test: Agonist activity at human TLR7/8 expressed in human PBMC cells assessed as induction of VEGF secretion incubated for 12 hrs by multiplexed immunoassay; type: cell-based; settings: filed as agonist
Method in brief: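 Healthy-volunteer PBMCs from a single donor were isolated by Ficoll−Hypaque gradient and plated at 2.0 × 10⁶ cells/mL. They were stimulated for 12 h with escalating compound concentrations. Supernatants were assayed in duplicate on a 41-analyte magnetic bead cytokine/chemokine panel read by Luminex. EC_max is the concentration giving maximal cytokine induction.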

[3] = molecular target: T1, TLR7 and TLR8 (Homo sapiens); test: Agonist activity at human TLR7/8 expressed in human PBMC cells assessed as induction of IFN-alpha production at 0.5 ug/ml incubated for 24 hrs by multiplexed immunoassay; type: cell-based; settings: filed as agonist, dose 0.5 µg/ml
Method in brief: (§1)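 PBMCs from five healthy donors, at 3.0 × 10⁶ cells/mL, received one compound concentration for 24 h. Cytokines in centrifuged supernatants were measured in duplicate with a multiplex magnetic bead cytokine panel.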

[4] = Acute toxicity in BALB/c mouse assessed as decrease in locomotor activity at 15 to 80 mg/kg, ip administered as single dose measured after 24 hrs; type: organism-based; settings: in vivo, dose 15-80 mg/kg
[5] = Acute toxicity in BALB/c mouse assessed as white discharge from eyes at 15 to 80 mg/kg, ip administered as single dose; type: organism-based; settings: in vivo, dose 15-80 mg/kg
[6] = molecular target: T1, TLR7 and TLR8 (Homo sapiens); test: Agonist activity at human TLR7/8 expressed in human PBMC cells assessed as induction of IFN-gamma production at 0.5 ug/ml incubated for 24 hrs by multiplexed immunoassay; type: cell-based; settings: filed as agonist, dose 0.5 µg/ml; method in brief: as §1
[7] = Aqueous solubility of compound; type: physicochemical
[8] = Acute toxicity in BALB/c mouse assessed as white discharge from eyes at 15 to 80 mg/kg, ip administered as single dose measured after 24 hrs; type: organism-based; settings: in vivo, dose 15-80 mg/kg
[9] = Acute toxicity in BALB/c mouse assessed as maximum tolerated dose; settings: in vivo
[10] = Acute toxicity in BALB/c mouse assessed as decrease in locomotor activity at 15 to 80 mg/kg, ip administered as single dose; type: organism-based; settings: in vivo, dose 15-80 mg/kg
[11] = Subacute toxicity in BALB/c mouse assessed as pathological changes in spleen at 15 mg/kg, ip administered as single dose by H and E staining based microscopic analysis; type: organism-based; settings: in vivo
Method in brief: (§2)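 Subacute toxicity study in BALB/c mice given ip TLR7/8 agonist. Tissues from treated and control mice were examined by hematoxylin and eosin staining.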

[12] = Subacute toxicity in BALB/c mouse assessed as splenomegaly at 15 mg/kg, ip administered as single dose; type: organism-based; settings: in vivo
Method in brief: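 Subacute toxicity study in BALB/c mice given ip TLR7/8 agonist. Spleens from treated and control groups were weighed and photographed. Body weight was recorded every day.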

[13] = Subacute toxicity in BALB/c mouse assessed as pathological changes in heart at 15 mg/kg, ip administered as single dose by H and E staining based microscopic analysis; type: organism-based; settings: in vivo; method in brief: as §2
[14] = Induction of phospholipidosis in human HepG2 cells assessed as intracellular accumulation of phospholipids at 3 uM incubated for 48 hrs by […] staining based fluorescence microscopic analysis; type: cell-based; settings: hepg2, 48 h
Method in brief: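 HepG2 cells were screened in vitro for phospholipidosis using HCS LipidTOX Red phospholipidosis detection reagent. Compound was tested at 3 μM and compared with a vehicle group.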

[15] = Acute toxicity in BALB/c mouse assessed as mild diarrhea at 15 to 80 mg/kg, ip administered as single dose measured after 24 hrs; type: organism-based; settings: in vivo, dose 15-80 mg/kg
[16] = molecular target: Toll-like receptor 4 (Homo sapiens) (UniProt O00206); test: Agonist activity at human TLR4 expressed in HEK-Blue hTLR4 cells assessed as activation of NFkappaB incubated for 6 to 16 hrs by SEAP reporter gene based assay; type: cell-based; settings: time 6-16 hrs
Method in brief: (§3)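 HEK293-derived SEAP reporter cells stably expressing the matching human TLR (2, 3, 4, 7, 8 or 9), kept under selection antibiotics. SEAP is driven by an NF-κB/AP-1-inducible promoter. HEK-Blue Null2-k (no TLR7/8) serves as the parental line. Cells were given escalating concentrations of stimuli for 6−16 h, then SEAP was read with HEK-Blue detection at 620 nm.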

[17] = molecular target: Toll-like receptor 2 (Homo sapiens) (UniProt O60603); test: Agonist activity at human TLR2 expressed in HEK-Blue hTLR2 cells assessed as activation of NFkappaB incubated for 6 to 16 hrs by SEAP reporter gene based assay; type: cell-based; settings: time 6-16 hrs; method in brief: as §3
[18] = Acute toxicity in BALB/c mouse assessed as mild diarrhea at 15 to 80 mg/kg, ip administered as single dose; type: organism-based; settings: in vivo, dose 15-80 mg/kg
[19] = Acute toxicity in BALB/c mouse assessed as body weight loss at 60 mg/kg, ip administered as single dose relative to control; type: organism-based; settings: in vivo
[20] = Acute toxicity in BALB/c mouse assessed as body weight regain at 60 mg/kg, ip administered as single dose measured after 4 days; type: organism-based; settings: in vivo, 96 h, time 4 day
[21] = molecular target: Nuclear factor NF-kappa-B complex (Homo sapiens) (UniProt Q00653+P19838+Q04206); test: Activation of NF-KappaB in HEK-Blue Null2-k cells incubated for 6 to 16 hrs by SEAP reporter gene based assay; type: cell-based; settings: time 6-16 hrs; method in brief: as §3
Nuclear factor NF-kappa-B complex (Homo sapiens), sequence (P19838 whole entry, looked up): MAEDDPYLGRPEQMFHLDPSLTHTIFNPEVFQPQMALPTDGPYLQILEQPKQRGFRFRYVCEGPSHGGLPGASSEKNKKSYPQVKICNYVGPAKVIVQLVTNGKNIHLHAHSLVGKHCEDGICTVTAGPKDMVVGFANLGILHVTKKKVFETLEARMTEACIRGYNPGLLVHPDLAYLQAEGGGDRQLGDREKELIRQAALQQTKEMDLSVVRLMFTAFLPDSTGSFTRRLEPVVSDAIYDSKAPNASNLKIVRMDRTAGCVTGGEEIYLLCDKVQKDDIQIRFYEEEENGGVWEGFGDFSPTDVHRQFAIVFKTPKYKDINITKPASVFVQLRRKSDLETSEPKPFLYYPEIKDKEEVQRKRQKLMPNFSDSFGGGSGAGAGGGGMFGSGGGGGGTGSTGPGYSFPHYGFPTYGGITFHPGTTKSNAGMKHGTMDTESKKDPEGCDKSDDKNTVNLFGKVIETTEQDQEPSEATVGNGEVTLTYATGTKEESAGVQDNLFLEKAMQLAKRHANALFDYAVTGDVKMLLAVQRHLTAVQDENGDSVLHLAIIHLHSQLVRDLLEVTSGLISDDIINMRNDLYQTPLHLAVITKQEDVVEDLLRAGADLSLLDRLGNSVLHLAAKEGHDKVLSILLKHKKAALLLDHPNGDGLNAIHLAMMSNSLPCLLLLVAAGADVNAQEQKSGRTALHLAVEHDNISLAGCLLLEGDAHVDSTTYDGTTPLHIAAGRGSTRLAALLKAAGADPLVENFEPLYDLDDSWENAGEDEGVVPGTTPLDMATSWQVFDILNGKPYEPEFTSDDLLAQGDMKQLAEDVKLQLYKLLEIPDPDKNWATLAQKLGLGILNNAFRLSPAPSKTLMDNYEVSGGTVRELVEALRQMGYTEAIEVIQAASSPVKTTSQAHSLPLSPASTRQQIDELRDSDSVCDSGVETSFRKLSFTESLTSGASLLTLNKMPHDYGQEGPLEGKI
Nuclear factor NF-kappa-B complex (Homo sapiens), sequence (Q00653 whole entry, looked up): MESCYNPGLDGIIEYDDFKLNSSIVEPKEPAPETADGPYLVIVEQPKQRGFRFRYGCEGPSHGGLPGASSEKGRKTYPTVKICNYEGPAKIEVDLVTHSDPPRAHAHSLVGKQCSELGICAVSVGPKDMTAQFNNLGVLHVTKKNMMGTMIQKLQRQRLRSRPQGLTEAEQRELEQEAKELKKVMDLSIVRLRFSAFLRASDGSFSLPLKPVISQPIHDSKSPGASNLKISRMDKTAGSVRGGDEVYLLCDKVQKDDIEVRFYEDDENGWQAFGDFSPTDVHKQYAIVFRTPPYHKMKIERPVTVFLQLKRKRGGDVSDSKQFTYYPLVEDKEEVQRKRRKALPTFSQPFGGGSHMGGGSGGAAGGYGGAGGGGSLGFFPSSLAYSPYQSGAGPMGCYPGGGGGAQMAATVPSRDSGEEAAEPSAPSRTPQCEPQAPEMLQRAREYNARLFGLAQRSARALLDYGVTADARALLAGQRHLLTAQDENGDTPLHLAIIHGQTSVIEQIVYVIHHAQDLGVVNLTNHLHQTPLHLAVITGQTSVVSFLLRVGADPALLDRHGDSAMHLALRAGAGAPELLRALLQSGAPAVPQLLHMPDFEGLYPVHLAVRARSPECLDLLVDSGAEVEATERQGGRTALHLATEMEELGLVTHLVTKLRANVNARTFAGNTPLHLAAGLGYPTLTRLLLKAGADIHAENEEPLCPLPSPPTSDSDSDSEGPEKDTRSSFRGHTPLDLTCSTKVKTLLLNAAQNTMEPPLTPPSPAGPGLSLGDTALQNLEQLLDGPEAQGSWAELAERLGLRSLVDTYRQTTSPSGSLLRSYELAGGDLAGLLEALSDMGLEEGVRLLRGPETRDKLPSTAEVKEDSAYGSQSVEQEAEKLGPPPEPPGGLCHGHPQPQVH
Nuclear factor NF-kappa-B complex (Homo sapiens), sequence (Q04206 whole entry, looked up): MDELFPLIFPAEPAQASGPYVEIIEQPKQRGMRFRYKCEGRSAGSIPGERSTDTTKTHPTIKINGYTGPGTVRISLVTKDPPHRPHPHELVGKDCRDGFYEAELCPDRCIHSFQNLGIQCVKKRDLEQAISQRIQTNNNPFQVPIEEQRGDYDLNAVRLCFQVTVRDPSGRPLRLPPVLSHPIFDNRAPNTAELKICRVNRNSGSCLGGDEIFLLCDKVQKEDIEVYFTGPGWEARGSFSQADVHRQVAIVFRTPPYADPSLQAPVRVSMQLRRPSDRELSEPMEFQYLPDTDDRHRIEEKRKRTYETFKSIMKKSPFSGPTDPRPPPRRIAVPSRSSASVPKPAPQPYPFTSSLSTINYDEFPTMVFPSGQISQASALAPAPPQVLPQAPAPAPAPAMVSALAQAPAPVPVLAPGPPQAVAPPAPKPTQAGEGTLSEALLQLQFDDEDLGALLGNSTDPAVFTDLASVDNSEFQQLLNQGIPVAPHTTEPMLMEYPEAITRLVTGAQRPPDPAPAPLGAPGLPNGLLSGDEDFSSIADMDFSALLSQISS

T1 sequence (Q9NR97 whole entry, looked up): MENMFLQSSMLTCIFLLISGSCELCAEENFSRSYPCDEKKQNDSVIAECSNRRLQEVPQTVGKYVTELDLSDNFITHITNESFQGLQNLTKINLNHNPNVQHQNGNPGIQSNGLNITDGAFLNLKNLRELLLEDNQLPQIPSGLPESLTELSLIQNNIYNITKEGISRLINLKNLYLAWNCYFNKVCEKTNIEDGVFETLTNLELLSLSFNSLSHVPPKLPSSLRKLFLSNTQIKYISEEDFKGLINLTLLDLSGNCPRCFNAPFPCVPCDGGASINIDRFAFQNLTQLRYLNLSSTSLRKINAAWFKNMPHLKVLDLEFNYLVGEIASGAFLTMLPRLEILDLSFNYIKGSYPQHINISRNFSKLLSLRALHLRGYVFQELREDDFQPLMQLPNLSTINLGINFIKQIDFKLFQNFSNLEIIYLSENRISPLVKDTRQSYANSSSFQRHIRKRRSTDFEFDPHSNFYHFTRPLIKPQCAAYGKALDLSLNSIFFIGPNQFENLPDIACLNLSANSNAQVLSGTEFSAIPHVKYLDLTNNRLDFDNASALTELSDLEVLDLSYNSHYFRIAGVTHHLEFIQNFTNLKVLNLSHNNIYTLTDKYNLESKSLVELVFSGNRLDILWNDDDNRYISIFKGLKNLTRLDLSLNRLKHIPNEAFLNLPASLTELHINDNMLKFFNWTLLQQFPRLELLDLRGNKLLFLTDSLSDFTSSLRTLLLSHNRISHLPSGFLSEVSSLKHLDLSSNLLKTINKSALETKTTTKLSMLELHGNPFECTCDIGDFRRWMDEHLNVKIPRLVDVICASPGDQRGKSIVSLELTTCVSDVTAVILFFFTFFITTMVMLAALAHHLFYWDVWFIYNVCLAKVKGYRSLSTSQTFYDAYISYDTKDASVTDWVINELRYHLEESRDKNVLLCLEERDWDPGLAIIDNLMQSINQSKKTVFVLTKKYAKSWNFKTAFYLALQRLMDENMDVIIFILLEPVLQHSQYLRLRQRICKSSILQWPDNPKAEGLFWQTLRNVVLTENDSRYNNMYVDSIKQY
T1 sequence (Q9NYK1 whole entry, looked up): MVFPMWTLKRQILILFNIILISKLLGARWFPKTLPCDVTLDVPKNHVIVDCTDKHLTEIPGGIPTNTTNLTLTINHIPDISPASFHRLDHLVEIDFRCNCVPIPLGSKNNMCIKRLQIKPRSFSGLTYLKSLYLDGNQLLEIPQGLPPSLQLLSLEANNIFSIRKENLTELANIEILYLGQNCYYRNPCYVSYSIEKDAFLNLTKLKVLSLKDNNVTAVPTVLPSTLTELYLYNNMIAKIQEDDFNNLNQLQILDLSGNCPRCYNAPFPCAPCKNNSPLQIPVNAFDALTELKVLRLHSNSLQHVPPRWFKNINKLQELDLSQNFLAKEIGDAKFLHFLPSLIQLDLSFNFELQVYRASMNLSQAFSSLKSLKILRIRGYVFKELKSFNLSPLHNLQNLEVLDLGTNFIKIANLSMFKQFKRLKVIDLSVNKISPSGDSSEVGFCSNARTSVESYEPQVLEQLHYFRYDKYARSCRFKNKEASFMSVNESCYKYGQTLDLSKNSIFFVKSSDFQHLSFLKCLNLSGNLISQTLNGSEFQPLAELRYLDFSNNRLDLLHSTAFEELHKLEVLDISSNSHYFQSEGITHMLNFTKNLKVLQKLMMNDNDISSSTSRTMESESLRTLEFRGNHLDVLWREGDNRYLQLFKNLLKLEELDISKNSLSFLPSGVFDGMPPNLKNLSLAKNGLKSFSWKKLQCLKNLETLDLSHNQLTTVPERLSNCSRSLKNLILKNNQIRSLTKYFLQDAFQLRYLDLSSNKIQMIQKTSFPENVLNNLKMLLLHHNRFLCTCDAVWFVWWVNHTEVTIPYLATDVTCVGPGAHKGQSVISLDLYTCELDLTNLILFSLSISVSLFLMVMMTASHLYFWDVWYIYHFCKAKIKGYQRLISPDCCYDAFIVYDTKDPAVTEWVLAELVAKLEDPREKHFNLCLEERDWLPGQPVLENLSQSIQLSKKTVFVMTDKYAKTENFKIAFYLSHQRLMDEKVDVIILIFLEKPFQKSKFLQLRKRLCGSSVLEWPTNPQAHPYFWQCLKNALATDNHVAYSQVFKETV

Row | Structure (SMILES) | inhibition at 10 µM [1] | Activity [2] | Activity [3] | Activity [4] | Activity [5] | Activity [6] | solubility [7] | Activity [8] | MTD [9] | Activity [10] | Activity [11] | Activity [12] | Activity [13] | Activity [14] | Activity [15] | Activity [16] | Activity [17] | Activity [18] | Activity [19] | Activity [20] | also measured
1 | COCCNc1nc(N)nc2ccc(Cc3ccc(CN(C)C)cc3)nc12 | 14.8% | Active | Active | Non-Toxic | Toxic | Active | 1030 µg/mL (≈ 2810 µM) | Non-Toxic | 45 mg/kg | Toxic | Non-Toxic | Toxic | Non-Toxic | Non-Toxic | Non-Toxic | inactive | inactive | Toxic | 15.3% | Non-Toxic | Activity [21]: inactive
2 | CCCCNc1nc(N)nc2ccc(Cc3ccc(CN(C)C)cc3)nc12 | 89.3% | Active | Active | Non-Toxic | Toxic | Active | 45 µg/mL (≈ 123 µM) | Non-Toxic | 30 mg/kg | Toxic | Non-Toxic | Toxic | Non-Toxic | Non-Toxic | Non-Toxic | inactive | inactive | Toxic | 17.6% | Non-Toxic | Activity [21]: inactive
